The subject of experiment [1] is Candida albicans. Nature of the experiment: Antifungal activity against fluconazole-resistant Candida albicans at 100 ug/well after 24 hrs by well diffusion assay. Format: functional. As to conditions: read-out: DIZ. The procedure, abridged: (§1)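 Agar well diffusion on Mueller Hinton agar: 17 h cultures swabbed over the surface, wells cut with a cork borer after 10 min. Each well loaded with 10 µl of a 10 mg/mL DMSO stock (100 µg/well), with a DMSO control well. Plates incubated at 37 °C for 24 h. Zone of inhibition diameter measured in mm.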
In general terms: In agar diffusion tests the substance spreads into inoculated agar from a disc or well.

In experiment [2] the test system is Candida albicans. The experiment can be described thus: Antifungal activity against fluconazole-resistant Candida albicans by NCCLS method. It counts as functional.
Experiment [3] deals with Pseudomonas aeruginosa. The experiment can be described thus: Antibacterial activity against Pseudomonas aeruginosa MTCC 201 at 100 ug/well after 24 hrs by well diffusion assay. Format: functional. The procedure, abridged: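 17 h bacterial cultures swabbed onto Mueller Hinton agar; after 10 min wells were cut with a cork borer and loaded with compound from a 10 mg/mL stock, with a DMSO control. Plates were held at 37 °C for 24 h, and susceptibility was read as the diameter of the zone of inhibition in mm.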

Experiment [4] has as its system HeLa. The experiment can be described thus: Cytotoxicity against human HeLa cells assessed as reduction in cell viability after 48 hrs by MTT assay. It counts as functional, cell-based. In general terms: Formazan colour is commonly taken as a measure of viable cells.
The subject of experiment [5] is SAS. The experiment can be described thus: Cytotoxicity against human SAS cells assessed as reduction in cell viability after 48 hrs by MTT assay. Format: functional, cell-based.
Experiment [6] has as its system Staphylococcus aureus. The experiment can be described thus: Antibacterial activity against methicillin-resistant Staphylococcus aureus at 100 ug/well after 24 hrs by well diffusion assay. It counts as functional. The following applies: read-out: DIZ. The procedure, abridged:
as §1

The subject of experiment [7] is Staphylococcus aureus. Nature of the experiment: Antibacterial activity against methicillin-resistant Staphylococcus aureus by NCCLS method. It counts as functional.

The results in this text go back to ChEMBL document CHEMBL3352332, “Synthesis and SAR study of novel anticancer and antimicrobial naphthoquinone amide derivatives” (Bioorg Med Chem Lett, 2014).

Structures are written as SMILES. ≈ marks a conversion by molar mass, not a printed value. Calls of active or inactive are those of the source.

A word on the MIC: it is the smallest concentration in the dilution series that meets the test's criterion for growth inhibition. Read a high MIC as a less susceptible organism. Broadly, the IC50 is the concentration that inhibits the measured activity by half. For the compound `CC[C@H](C)[C@H](NC(=O)CSC1=CC(=O)c2cccc(OC)c2C1=O)C(=O)OC`, the zone of inhibition at 100 µg/disc in experiment [1] turned out to be 15 mm; in experiment [6], 19 mm. The MIC in experiment [2] and in experiment [7] was 15.6 µg/mL (≈ 38.5 µM) in each case. In addition, the “diameter of the inhibition zone (DIZ)” value in experiment [3] is “inactive”. In addition, the values for the IC50 in experiment [4] and in experiment [5] were 94.5 µM and 63 µM, respectively.
As for `COC(=O)[C@@H](NC(=O)CSC1=C(C)C(=O)c2ccccc2C1=O)C(C)C`, the zone of inhibition at 100 µg/disc in experiment [1] and in experiment [6] was 19 mm throughout. Further, the MIC in experiment [2] and in experiment [7] was 15.6 µg/mL (≈ 41.6 µM) throughout. Moreover, in experiment [3], the “diameter of the inhibition zone (DIZ)” value is “inactive”. In addition, the IC50 in experiment [4] came out at 20 µM; in experiment [5], 16 µM.
Regarding `COC(=O)CNC(=O)CSC1=C(OC)C(=O)c2ccccc2C1=O`, the results for the zone of inhibition at 100 µg/disc in experiment [1] and in experiment [6] were 16 mm and 17 mm, respectively. The MIC in experiment [2] and in experiment [7] was 15.6 µg/mL (≈ 44.7 µM) throughout. For the same compound, the “diameter of the inhibition zone (DIZ)” value in experiment [3] is “inactive”. For the same compound, the figures for the IC50 in experiment [4] and in experiment [5] were 77.5 µM and 12 µM, respectively.
Take `CC1=CC(=O)c2c(O)cccc2C1=O` [PLUMBAGIN]: the zone of inhibition at 100 µg/disc in experiment [1] and in experiment [6] was 12 mm in each case. Also, the MIC in experiment [2] and in experiment [7] was 125 µg/mL (≈ 664 µM) throughout. The “diameter of the inhibition zone (DIZ)” value in experiment [3] was “inactive”. Moreover, the values for the IC50 in experiment [4] and in experiment [5] were 25.5 µM and 3 µM, respectively.
On to `COC(=O)[C@H](Cc1ccccc1)NC(=O)CSC1=C(C)C(=O)c2cccc(OC)c2C1=O`, for which the zone of inhibition at 100 µg/disc in experiment [1] was found to be 13 mm; in experiment [6], 15 mm. Moreover, the MIC in experiment [2] and in experiment [7] was 125 µg/mL (≈ 276 µM) in each case. Moreover, the “diameter of the inhibition zone (DIZ)” value in experiment [3] was “inactive”. For the same compound, the half-maximal inhibitory concentration (IC50) was more than 100 µM in experiment [4] and 56.5 µM in experiment [5].
